Results as given in ChEMBL document CHEMBL1126854, “A series of penicillin derived C2-symmetric inhibitors of HIV-1 proteinase: synthesis, mode of interaction, and structure-activity relationships” (J Med Chem, 1993).

Key:
[1] = tested on: Human immunodeficiency virus 1; test: Inhibitory effects on HIV-1 induced syncytium formation in C8166 cells; type: functional, organism-based; settings: Human immunodeficiency virus 1, C8166
How it was run: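 C8166 cells were infected with HIV-1 RF at moi 1×10^-3 and plated at 10^5 cells/well. Compound in Me2SO was serially diluted in RPMI 1640 from 50 to 0.05 μg/mL. Cells were kept 3–4 days at 37 °C, 5% CO2, and checked daily for syncytia. Syncytia were scored against untreated infected controls, and EC50 was calculated as 50% reduction of cytopathic effect.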

MT4 = test: Inhibition of cytopathic effect of HIV-1 strain RF in MT-4 cell culture; type: functional, cell-based; settings: Homo sapiens
How it was run: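 MT-4 cells at 10^6 cells/mL in RPMI 1640 were infected with HIV-1 RF at moi 2×10^-3 (5×10^4 cells/well). Compound in Me2SO was diluted in 10-fold steps from 100 to 0.01 μg/mL. Cells were kept 7 days at 37 °C, 5% CO2, then given MTT for 60 min. Acidified 2-propanol was added and A540 read. EC50 for 50% inhibition of formazan conversion is the mean of duplicates; toxicity was assayed at the same concentrations.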

[2] = target: Human immunodeficiency virus type 1 protease (Human immunodeficiency virus 1, UniProt Q72874); test: Inhibitory activity against HIV-1 Protease
How it was run: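 Buffer: 20 mM MES pH 6.0, 2 M NaCl, 5 mM DTT, 2 mM EDTA. Compounds in 25% Me2SO over a concentration range. Incubated 60 min at 37 °C with shaking, then filtered; released radioactivity counted by scintillation. IC50 from duplicate means, standardized to a reference-compound control.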

[3] = Volume of distribution in Beagles dog at a dose of 1 mg/kg given intravenously; type: ADME, organism-based, Canis lupus familiaris; parameters: dose 1 mg/kg, route intravenous; settings: beagle, in vivo, iv, read-out: Distribution
How it was run: (§1)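 Single intravenous dose in a vehicle of ethanol (10–20%), polyethyleneglycol (10%) and saline. Doses were 5 mg/kg for CD rats (n = 2 per time point), 1 mg/kg for beagles (n = 2) and 5 mg/kg for cynomolgus monkeys (n = 2). Plasma t1/2, plasma clearance and steady-state volume of distribution were derived.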

[4] = Volume of distribution in Cynomolgus monkey at a dose of 5 mg/kg given intravenously; type: ADME, organism-based, Macaca fascicularis; parameters: dose 5 mg/kg, route intravenous; settings: in vivo, iv, read-out: Distribution; how it was run: as §1
[5] = Plasma clearance in Beagles dog at a dose of 1 mg/kg given intravenously; type: ADME, organism-based, Canis lupus familiaris; parameters: dose 1 mg/kg, route intravenous; settings: beagle, iv; how it was run: as §1
[6] = Plasma clearance in CD rat at a dose of 5 mg/kg given intravenously; type: ADME, organism-based; parameters: dose 5 mg/kg, route intravenous; settings: iv; how it was run: as §1
[7] = Plasma clearance in Cynomolgus monkey at a dose of 5 mg/kg given intravenously; type: ADME, organism-based, Macaca fascicularis; parameters: dose 5 mg/kg, route intravenous; settings: iv; how it was run: as §1
[8] = Half-life in Beagles dog at a dose of 1 mg/kg given intravenously; type: ADME, organism-based, Canis lupus familiaris; parameters: dose 1 mg/kg, route intravenous; settings: beagle, in vivo, iv; how it was run: as §1
[9] = Half-life in CD rat at a dose of 5 mg/kg given intravenously; type: ADME, organism-based; parameters: dose 5 mg/kg, route intravenous; settings: in vivo, iv; how it was run: as §1
[10] = Half-life in Cynomolgus monkey at a dose of 5 mg/kg given intravenously; type: ADME, organism-based, Macaca fascicularis; parameters: dose 5 mg/kg, route intravenous; settings: in vivo, iv; how it was run: as §1
[11] = Volume of distribution in CD rat at a dose of 5 mg/kg given intravenously; type: ADME, organism-based; parameters: dose 5 mg/kg, route intravenous; settings: in vivo, iv, read-out: Distribution; how it was run: as §1

Compound | EC50 [1] [nM] | EC50 (MT4) [nM] | IC50 [2] [nM] | other results
CCNC(=O)[C@@H](NS(=O)(=O)Cc1ccccc1)[C@@H]1N[C@@H](C(=O)NCCNC(=O)[C@@H]2N[C@@H]([C@H](NS(=O)(=O)Cc3ccccc3)C(=O)NCC)SC2(C)C)C(C)(C)S1 | 13000 | 32000 | 58 | 
CCNC(=O)[C@@H](NC(=O)Cc1cccs1)[C@@H]1N[C@@H](C(=O)NCCNC(=O)[C@@H]2N[C@@H]([C@H](NC(=O)Cc3cccs3)C(=O)NCC)SC2(C)C)C(C)(C)S1 | 5200 | 27000 | 15 | 
CC1(C)S[C@H]([C@H](NC(=O)c2ccccc2-c2ccccc2)C(=O)NCc2ccccc2)N[C@H]1C(=O)NCCNC(=O)[C@@H]1N[C@@H]([C@H](NC(=O)c2ccccc2-c2ccccc2)C(=O)NCc2ccccc2)SC1(C)C | 130 | 110 | 7.5 | 
CCNC(=O)[C@@H](NC(=O)c1ccccc1-c1ccccc1)[C@@H]1N[C@@H](C(=O)NCCNC(=O)[C@@H]2N[C@@H]([C@H](NC(=O)c3ccccc3-c3ccccc3)C(=O)NCC)SC2(C)C)C(C)(C)S1 | 170 | 30 | 9.9 | 
CC1(C)S[C@H]([C@H](NC(=O)Cc2ccccc2)C(=O)NCC(F)(F)F)N[C@H]1C(=O)NCCNC(=O)[C@@H]1N[C@@H]([C@H](NC(=O)Cc2ccccc2)C(=O)NCC(F)(F)F)SC1(C)C | 220 | 280 | 4.4 | 
CC1(C)S[C@H]([C@H](NC(=O)Cc2ccccc2)C(=O)NCC2CCCCC2)N[C@H]1C(=O)NCCNC(=O)[C@@H]1N[C@@H]([C@H](NC(=O)Cc2ccccc2)C(=O)NCC2CCCCC2)SC1(C)C | 60 | 8200 | 40 | 
CC1(C)S[C@H]([C@H](NC(=O)Cc2ccccc2)C(=O)N2CCCCC2)N[C@H]1C(=O)NCCNC(=O)[C@@H]1N[C@@H]([C@H](NC(=O)Cc2ccccc2)C(=O)N2CCCCC2)SC1(C)C | 230 | 1800 | 6.9 | 
CCNC(=O)[C@@H](NC(=O)Cc1ccccc1)[C@@H]1N[C@@H](C(=O)NCCNC(=O)[C@@H]2N[C@@H]([C@H](NC(=O)Cc3ccccc3)C(=O)NCC)SC2(C)C)C(C)(C)S1 | 1100 | 5400 |  | Vd [3]: 50 L; Vd [4]: 17 L; clearance [5]: 300 mL/min; clearance [6]: 12 mL/min; clearance [7]: 200 mL/min; half-life [8]: 4 h; half-life [9]: 5 h; half-life [10]: 1.2 h; Vd [11]: 2.8 L
CC1(C)S[C@H]([C@H](NC(=O)Cc2ccccn2)C(=O)NCc2ccc(Cl)cc2Cl)N[C@H]1C(=O)NCCNC(=O)[C@@H]1N[C@@H]([C@H](NC(=O)Cc2ccccn2)C(=O)NCc2ccc(Cl)cc2Cl)SC1(C)C | 240 | 530 | 14 | 
